Usually MIC stands for the smallest concentration in the dilution series that meets the test's criterion for growth inhibition. A higher MIC goes with a less susceptible organism.

In brackets after ≈: the same amount, converted by molar mass. Activity calls are given as the source filed them. Where only a bound is given, the exact number is not on record here.

Data on eleven compounds can be found in ChEMBL document CHEMBL1156239, “Synthesis, anticonvulsant and antimicrobial activities of some new 2-acetylnaphthalene derivatives” (Bioorg Med Chem, 2010).

Data set [1] deals with Mus musculus. Description: Neurotoxicity in CF1 mouse at 30 mg/kg, ip after 4 hrs by rotarod test. Format: toxicity, organism-based. Set-up: dose 30 mg/kg, route intraperitoneal. Conditions: in vivo. A digest of the protocol: (§1)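 Male albino CF#1 mice (18–25.5 g) dosed ip with compound suspended in 0.5% methylcellulose, 0.5 h or 4 h before testing; neurotoxicity assessed by rotarod, scored as number toxic/number tested.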
In general terms: In the rotarod test animals must keep their balance on a rotating rod.

In data set [2] the test system is Mus musculus. Description: Neurotoxicity in CF1 mouse at 100 mg/kg, ip after 4 hrs by rotarod test. Format: toxicity, organism-based. More on the design: dose 100 mg/kg, route intraperitoneal. Conditions: in vivo. An outline of the steps:
as §1

The subject of data set [3] is Mus musculus. Description: Neurotoxicity in CF1 mouse at 300 mg/kg, ip after 4 hrs by rotarod test. Format: toxicity, organism-based. More on the design: dose 300 mg/kg, route intraperitoneal. Conditions: in vivo. A digest of the protocol:
as §1

Data set [4] has as its system Mus musculus. Description: Anticonvulsant activity in CF1 mouse assessed as inhibition of maximal electroshock-induced seizures at 300 mg/kg, ip after 4 hrs. The format is functional, organism-based. Set-up: dose 300 mg/kg. A digest of the protocol:
(§2)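 Male albino CF#1 mice (18–25.5 g), compound suspended in 0.5% methylcellulose, given ip 0.5 h or 4 h before test. Eyes treated with 0.5% tetracaine HCl in saline; corneal-type MES at 60 Hz, 50 mA for 0.2 s; protection scored as animals protected/tested.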
For orientation: Protection in the maximal electroshock model is a classic sign of anticonvulsant action.

For data set [5], the system named is Mus musculus. The data set is described as follows: Anticonvulsant activity in CF1 mouse assessed as inhibition of maximal electroshock-induced seizures at 300 mg/kg, ip after 0.5 hrs. Format: functional, organism-based. Set-up: dose 300 mg/kg. A digest of the protocol:
as §2

Data set [6] has as its system Mus musculus. Description: Neurotoxicity in CF1 mouse at 300 mg/kg, ip after 0.5 hrs by rotarod test. Format: toxicity, organism-based. Set-up: dose 300 mg/kg, route intraperitoneal. Conditions: in vivo. A digest of the protocol: as §1
The test system of data set [7] is Mus musculus. Description: Anticonvulsant activity in CF1 mouse assessed as inhibition of maximal electroshock-induced seizures at 30 mg/kg, ip after 4 hrs. More on the design: dose 30 mg/kg. Format: functional, organism-based. An outline of the steps: as §2
The subject of data set [8] is Mus musculus. The data set is described as follows: Anticonvulsant activity in CF1 mouse assessed as inhibition of maximal electroshock-induced seizures at 100 mg/kg, ip after 4 hrs. The format is functional, organism-based. Set-up: dose 100 mg/kg. An outline of the steps: as §2
For data set [9], the system named is Mus musculus. Description: Anticonvulsant activity in CF1 mouse assessed as inhibition of maximal electroshock-induced seizures at 100 mg/kg, ip after 0.5 hrs. Format: functional, organism-based. More on the design: dose 100 mg/kg. An outline of the steps: as §2
The test system of data set [10] is Mus musculus. Description: Neurotoxicity in CF1 mouse at 100 mg/kg, ip after 0.5 hrs by rotarod test. More on the design: dose 100 mg/kg, route intraperitoneal. To be noted: in vivo. Format: toxicity, organism-based. An outline of the steps: as §1
The subject of data set [11] is Mus musculus. The data set is described as follows: Neurotoxicity in CF1 mouse at 30 mg/kg, ip after 0.5 hrs by rotarod test. Format: toxicity, organism-based. Set-up: dose 30 mg/kg, route intraperitoneal. Conditions: in vivo. An outline of the steps: as §1
The subject of data set [12] is Mus musculus. Description: Anticonvulsant activity in CF1 mouse assessed as inhibition of maximal electroshock-induced seizures at 30 mg/kg, ip after 0.5 hrs. The format is functional, organism-based. More on the design: dose 30 mg/kg. An outline of the steps: as §2
The test system of data set [13] is Pichia kudriavzevii. Description: Antifungal activity against Candida krusei ATCC 6258 after 48 hrs by broth microdilution method. Format: functional. Conditions: ATCC 6258, 48 h.
The subject of data set [14] is Candida parapsilosis. Description: Antifungal activity against Candida parapsilosis ATCC 22019 after 48 hrs by broth microdilution method. The format is functional. Conditions: Lodderomyces parapsilosis, ATCC 22019, 48 h.
Data set [15] deals with Pseudomonas aeruginosa. The data set is described as follows: Antibacterial activity against Pseudomonas aeruginosa ATCC 27853 after 24 hrs by broth microdilution method. Format: functional. To be noted: ATCC 27853, 24 h. An outline of the steps: (§3)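 Broth microdilution in Mueller Hinton broth; compound stocks in DMSO, diluted into test medium. Plates incubated at 35 °C and read visually after 24 h. MIC taken as lowest concentration preventing visible growth. Ampicillin reference.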
In general terms: Broth dilution looks for growth in wells or tubes with falling amounts of substance.

In data set [16] the test system is Staphylococcus aureus. The data set is described as follows: Antibacterial activity against Staphylococcus aureus ATCC 25923 after 24 hrs by broth microdilution method. Format: functional. To be noted: ATCC 25923, 24 h. An outline of the steps: as §3
Data set [17] concerns Enterococcus faecalis. Description: Antibacterial activity against Enterococcus faecalis ATCC 29212 after 24 hrs by broth microdilution method. Format: functional. Conditions: ATCC 29212, 24 h. A digest of the protocol:
as §3

Data set [18] concerns Escherichia coli. The data set is described as follows: Antibacterial activity against Escherichia coli ATCC 25922 after 24 hrs by broth microdilution method. Format: functional. Conditions: ATCC 25922, 24 h. An outline of the steps:
as §3

For `CCCCC(=O)OC(C)c1ccc2ccccc2c1` (stereo unspecified), the Activity result in data set [1], in data set [2], in [3], in data set [6], in data set [10] and in data set [11] was “Non-toxic” each time. Further, the inhibition entry in data set [4], in data set [5], in data set [7], in data set [8], in [9] and in data set [12] was “inactive” in each case.
For `O=C(OC(Cn1ccnc1)c1ccc2ccccc2c1)c1ccc(Cl)cc1` (stereo unspecified), the MIC in [13] amounted to 512 µg/mL (≈ 1360 µM); in data set [14], 512 µg/mL (≈ 1360 µM); in data set [15], 1020 µg/mL (≈ 2720 µM); in [16], 32 µg/mL (≈ 84.9 µM); in data set [17], 128 µg/mL (≈ 340 µM); in [18], 1020 µg/mL (≈ 2720 µM). In addition, the Activity result in data set [1], in data set [2], in [3], in data set [10] and in data set [11] was “Non-toxic” in each case. Also, the inhibition entry in data set [4], in [7], in [8], in data set [9] and in data set [12] was “inactive” each time. In [5], the inhibition entry was “Active”.
Consider `CC(OC(=O)CCCNC(=O)OC(C)(C)C)c1ccc2ccccc2c1` (stereo unspecified), for which the Activity entry in data set [1], in data set [2], in data set [3], in data set [6] and in data set [11] was “Non-toxic” each time. Moreover, the inhibition entry in [4], in data set [5], in [7], in data set [8], in [9] and in data set [12] was “inactive” each time.
As to `C/C(=N\CCCC(=O)O)c1ccc2ccccc2c1O`, the Activity result in [1] was “Non-toxic”; in data set [2] it was “Non-toxic”; in data set [3], “Non-toxic”; in [6], “Toxic”; in data set [10], “Non-toxic”; in data set [11], “Non-toxic”. Further, the inhibition entry in data set [4], in [5], in data set [7], in [8], in data set [9] and in data set [12] was “inactive” throughout.
Take `Oc1c(C(O)Cn2ccnc2)ccc2ccccc12` (stereo unspecified): the minimum inhibitory concentration (MIC) was 512 µg/mL (≈ 2010 µM) in [13]; 512 µg/mL (≈ 2010 µM) in [14]; greater than 1020 µg/mL in data set [15]; 512 µg/mL (≈ 2010 µM) in data set [16]; 256 µg/mL (≈ 1010 µM) in [17]; greater than 1020 µg/mL in [18]. Also, the Activity result in [1], in [2], in data set [3], in data set [10] and in data set [11] was “Non-toxic” each time. The inhibition result in data set [4], in data set [5], in [7], in data set [8], in data set [9] and in [12] was “inactive” in each case.
For the compound `OC(Cn1cncn1)(Cn1cncn1)c1ccc(F)cc1F` [FLUCONAZOLE], the MIC in data set [13] is 64 µg/mL (≈ 209 µM); in [14] it was 8 µg/mL (≈ 26.1 µM).
For `O=C(Cn1ccnc1)c1ccc2ccccc2c1O`, the MIC in data set [13] was 64 µg/mL (≈ 254 µM); in [14] it was 32 µg/mL (≈ 127 µM); in data set [15], greater than 1020 µg/mL; in data set [16] it was 64 µg/mL (≈ 254 µM); in [17] it was 64 µg/mL (≈ 254 µM); in data set [18], 1020 µg/mL (≈ 4060 µM). Further, the Activity result in [1], in data set [2], in data set [3], in data set [10] and in data set [11] was “Non-toxic” each time. The inhibition result in data set [4] and in [5] was “Active” throughout. Further, the inhibition result in data set [7], in data set [8], in [9] and in data set [12] was “inactive” each time.
Turning to `CC(C)(C)OC(=O)NCCCC(=O)OC(Cn1ccnc1)c1ccc2ccccc2c1` (stereo unspecified), the minimal inhibitory concentration (MIC) was greater than 1020 µg/mL in data set [13]; greater than 1020 µg/mL in data set [14]; greater than 1020 µg/mL in data set [15]; 16 µg/mL (≈ 37.8 µM) in [16]; 128 µg/mL (≈ 302 µM) in data set [17]; greater than 1020 µg/mL in [18]. For the same compound, the Activity entry in data set [1], in data set [2], in [3] and in data set [11] was “Non-toxic” in each case. Further, the inhibition result in data set [4], in data set [5] and in data set [9] was “Active” each time. The inhibition result in data set [7], in data set [8] and in data set [12] was “inactive” in each case.
For the compound `CC(C)CC(=O)OC(C)c1ccc2ccccc2c1` (stereo unspecified), the Activity entry in [1], in [2], in [3], in [6], in data set [10] and in data set [11] was “Non-toxic” throughout. Also, the inhibition entry in data set [4], in [5], in data set [7], in data set [8], in [9] and in data set [12] was “inactive” in each case.
Turning to `CC1(C)S[C@@H]2[C@H](NC(=O)[C@H](N)c3ccccc3)C(=O)N2[C@H]1C(=O)O` [AMPICILLIN], the MIC in [16] stood at 1 µg/mL (≈ 2.86 µM); in data set [17] it was 2 µg/mL (≈ 5.72 µM); in data set [18] it was 8 µg/mL (≈ 22.9 µM).
Take `CCCC(CCC)C(=O)OC(C)c1ccc2ccccc2c1` (stereo unspecified): the Activity entry in data set [1], in data set [2], in data set [3], in data set [6], in data set [10] and in data set [11] was “Non-toxic” in each case. Moreover, the inhibition result in [4], in [5], in [7], in data set [8], in [9] and in [12] was “inactive” throughout.
